Laboratory results from ChEMBL document CHEMBL5036319, “Discovery of Novel Benzothiazepinones as Irreversible Covalent Glycogen Synthase Kinase 3β Inhibitors for the Treatment of Acute Promyelocytic Leukemia” (J Med Chem, 2021).

Legend:
[1] = Induction in caspase-mediated apoptosis in human NB-4 cells assessed as necrotic cells at 25 uM incubated for 24 hrs by Annexin V-FITC/Propidium iodide staining based flow cytometry analysis (reference value: 0.352%); assay type: functional
[2] = Induction in caspase-mediated apoptosis in human NB-4 cells assessed as late apoptotic cells at 12.5 uM incubated for 24 hrs by Annexin V-FITC/propidium iodide staining based flow cytometry analysis (reference value: 1.06%); assay type: functional
HL-60 = test: Cytotoxicity against human HL-60 cells assessed as reduction in cell viability measured after 24 hrs by CCK-8 assay; assay type: functional, cell-based; details: HL-60, 24 h
Procedure, shortened: (§1)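 Cells were grown in RPMI-1640 or high-glucose DMEM with 10% FBS at 37 °C, 5% CO2, and seeded at 3 × 10^4 cells/well. Exposure was 24 h across serial concentrations (0−1000 μM in the screen). […] Three independent experiments, mean ± SEM.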

[3] = Induction in caspase-mediated apoptosis in human NB4-DR1 cells assessed as necrotic cells at 50 uM incubated for 24 hrs by Annexin V-FITC/propidium iodide staining based flow cytometry analysis (reference value: 0.19%); assay type: functional
[4] = Induction in caspase-mediated apoptosis in human NB4-DR1 cells assessed as viable cells at 12.5 uM incubated for 24 hrs by Annexin V-FITC/propidium iodide staining based flow cytometry analysis (reference value: 96.9%); assay type: functional; details: read-out: Activity
[5] = Induction in caspase-mediated apoptosis in human NB-4 cells assessed as early apoptotic cells at 25 uM incubated for 24 hrs in presence of Z-VAD-FMK by Annexin V-FITC/propidium iodide staining based flow cytometry analysis (reference value: 1.84%); assay type: functional
[6] = Induction in caspase-mediated apoptosis in human NB4-DR1 cells assessed as viable cells at 25 uM incubated for 24 hrs in presence of Z-VAD-FMK by Annexin V-FITC/propidium iodide staining based flow cytometry analysis (reference value: 96.4%); assay type: functional; details: read-out: Activity
[7] = Induction in caspase-mediated apoptosis in human NB4-DR1 cells assessed as early apoptosis cells at 25 uM incubated for 24 hrs in presence of Z-VAD-FMK by Annexin V-FITC/propidium iodide staining based flow cytometry analysis (reference value: 0.875%); assay type: functional
[8] = Induction in caspase-mediated apoptosis in human NB4-DR1 cells assessed as viable cells at 12.5 uM incubated for 24 hrs in presence of Z-VAD-FMK by Annexin V-FITC/propidium iodide staining based flow cytometry analysis (reference value: 96.4%); assay type: functional; details: read-out: Activity
[9] = Terminal half life in ICR mouse at 15 mg/kg, ip administered as single dose measured upto 8 hrs by LC-MS/MS analysis; assay type: ADME, organism-based; details: in vivo
Procedure, shortened: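 Male ICR mice (30 g) received a single 15 mg/kg i.p. bolus in corn oil. Orbital blood went into K3EDTA tubes at 0.08–8 h, three animals per time point (composite profile). Plasma was protein-precipitated with acetonitrile and analysed by LC–MS/MS; non-compartmental analysis.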

[10] = Induction in caspase-mediated apoptosis in human NB4-DR1 cells assessed as early apoptotic cells at 50 uM incubated for 24 hrs by Annexin V-FITC/propidium iodide staining based flow cytometry analysis (reference value: 1.43%); assay type: functional
[11] = AUCinfinity in ICR mouse at 15 mg/kg, ip administered as single dose measured upto 8 hrs by LC-MS/MS analysis; assay type: ADME, organism-based; design: route intraperitoneal, dose 15 mg/kg, time <=8; details: in vivo
Procedure, shortened: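 Male ICR mice (30 g) given a single i.p. bolus of 15 mg/kg in corn oil. Blood taken by orbital collection into K3EDTA tubes at 0.08, 0.17, 0.5, 1, 2, 4 and 8 h, three animals per time point, giving a composite profile. Plasma proteins were precipitated with acetonitrile and analysed by LC-MS/MS. Parameters were derived by non-compartmental analysis.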

[12] = Induction in caspase-mediated apoptosis in human NB-4 cells assessed as early apoptotic cells at 100 uM incubated for 24 hrs in presence of Z-VAD-FMK by Annexin V-FITC/propidium iodide staining based flow cytometry analysis (reference value: 1.84%); assay type: functional
[13] = Induction in caspase-mediated apoptosis in human NB4-DR1 cells assessed as viable cells at 100 uM incubated for 24 hrs by Annexin V-FITC/propidium iodide staining based flow cytometry analysis (reference value: 96.9%); assay type: functional; details: read-out: Activity
[14] = Induction in caspase-mediated apoptosis in human NB4-DR1 cells assessed as late apoptotic cells at 25 uM incubated for 24 hrs by Annexin V-FITC/propidium iodide staining based flow cytometry analysis (reference value: 1.47%); assay type: functional
[15] = Induction in caspase-mediated apoptosis in human NB4-DR1 cells assessed as early apoptosis cells at 100 uM incubated for 24 hrs in presence of Z-VAD-FMK by Annexin V-FITC/propidium iodide staining based flow cytometry analysis (reference value: 0.875%); assay type: functional
[16] = Induction in caspase-mediated apoptosis in human NB4-DR1 cells assessed as early apoptotic cells at 25 uM incubated for 24 hrs by Annexin V-FITC/propidium iodide staining based flow cytometry analysis (reference value: 1.43%); assay type: functional
[17] = Induction in caspase-mediated apoptosis in human NB4-DR1 cells assessed as viable cells at 50 uM incubated for 24 hrs in presence of Z-VAD-FMK by Annexin V-FITC/propidium iodide staining based flow cytometry analysis (reference value: 96.4%); assay type: functional; details: read-out: Activity
NB4-DR1 = test: Antiproliferative activity against human NB4-DR1 cells assessed as reduction in cell viability incubated for 24 hrs by CCK-8 assay; assay type: functional, cell-based; details: NB4-DR1, 24 h; procedure, shortened: as §1
[18] = Induction in caspase-mediated apoptosis in human NB-4 cells assessed as early apoptotic cells at 50 uM incubated for 24 hrs in presence of Z-VAD-FMK by Annexin V-FITC/propidium iodide staining based flow cytometry analysis (reference value: 1.84%); assay type: functional
[19] = Induction in caspase-mediated apoptosis in human NB-4 cells assessed as viable cells at 100 uM incubated for 24 hrs in presence of Z-VAD-FMK by Annexin V-FITC/propidium iodide staining based flow cytometry analysis (reference value: 96.8%); assay type: functional; details: read-out: Activity
[20] = Induction in caspase-mediated apoptosis in human NB4-DR1 cells assessed as early apoptosis cells at 50 uM incubated for 24 hrs in presence of Z-VAD-FMK by Annexin V-FITC/propidium iodide staining based flow cytometry analysis (reference value: 0.875%); assay type: functional
[21] = Cytotoxicity against human L02 assessed as cell viability at 100 uM incubated for 24 hrs by CCK-8 assay relative to control; assay type: cell-based; details: L02 cells, read-out: Activity
Procedure, shortened: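 HUVEC and LO2 normal cells were cultured in RPMI-1640 or DMEM with 10% FBS at 37 °C, 5% CO2, and seeded at 3 × 10^4 cells/well. They were exposed for 24 h to graded concentrations. CCK-8 incubation was 3 h at 37 °C, with A450 read and viability expressed versus untreated control. Three independent experiments, mean ± SEM.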

[22] = Induction in caspase-mediated apoptosis in human NB4-DR1 cells assessed as late apoptotic cells at 100 uM incubated for 24 hrs in presence of Z-VAD-FMK by Annexin V-FITC/propidium iodide staining based flow cytometry analysis (reference value: 2.54%); assay type: functional

In the case of `C=CC(=O)N1C(=O)CC(c2ccc(F)cc2)Sc2ccccc21` (centres undefined), the Activity [1] is reported as 11.6%, the Activity [2] is reported as 8.04% and the IC50 (HL-60) is reported as 86.3 µM. It also gave an Activity [3] of 2.29%, a viability at 12.5 µM [4] of 92.2% and an Activity [5] of 7.42%. The viability at 25 µM [6] was 93%, the Activity [7] was 1.04% and the viability at 12.5 µM [8] was 96.1%. For the same molecule, the “beta t1/2” value [9] was 14.2 h, the Activity [10] was 1.92% and the AUC [11] was 10838.33 ng·h/mL. The Activity [12] was 5.35%, the viability at 100 µM [13] was 42.7% and the Activity [14] was 14.8%. For the same molecule, the Activity [15] was 2.19%, the Activity [16] was 2.07% and the viability at 50 µM [17] was 91.3%. The IC50 (NB4-DR1) was 26.4 µM, the Activity [18] was 8.18% and the viability at 100 µM [19] was 72.2%. For the same molecule, the Activity [20] was 1.12%, the viability at 24 h, 100 µM [21] was greater than 70% and the Activity [22] was 14.2%.
